From PubChem
H9c2 TAG inh: triacylglycerol accumulation inhibition | H9c2 cells, Nile Red lipid (TAG) fluorescence; cells loaded with 200 µM oleic acid | inhibition, % at 12.5 µM | 230,000 tested, 0.66% active | AID 651582;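 active = pattern-corrected inhibition of lipid staining of at least 50% with the nuclear-stain viability signal not falling by more than 50%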;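 note: 0% = DMSO wells and 100% = triacsin C control wells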
MIN6 prolif: MIN6 beta-cell proliferation induction; 330,000 tested, 0.29% active; proliferation, % at 10 µM; MIN6 cells proliferation, ATPlite luminescence, 48 h; cells starved in 0.2% serum; 100% = growth in 10% serum; AID 2380;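 active = compounds whose signal lies at least 3.5 SD above the mean of all wells on their plate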;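 note: 0% = DMSO-treated cells in low-serum medium and 100% = 10% serum control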
Rev-erbA mod: modulators of human Rev-erb alpha DNA binding; activity, % at 10 µM; 370,000 tested, 0.79% active; P20393; Rev-erbα–FITC-DNA binding, fluorescence polarization, 90 min; AID 1259318;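 active = activity above about 14%, limit read from the data; passing the limit was not always enough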;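 note: 0% = DMSO wells with 35 nM protein and 100% = DMSO wells with 750 nM protein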
Target sequence (P20393 whole entry, looked up): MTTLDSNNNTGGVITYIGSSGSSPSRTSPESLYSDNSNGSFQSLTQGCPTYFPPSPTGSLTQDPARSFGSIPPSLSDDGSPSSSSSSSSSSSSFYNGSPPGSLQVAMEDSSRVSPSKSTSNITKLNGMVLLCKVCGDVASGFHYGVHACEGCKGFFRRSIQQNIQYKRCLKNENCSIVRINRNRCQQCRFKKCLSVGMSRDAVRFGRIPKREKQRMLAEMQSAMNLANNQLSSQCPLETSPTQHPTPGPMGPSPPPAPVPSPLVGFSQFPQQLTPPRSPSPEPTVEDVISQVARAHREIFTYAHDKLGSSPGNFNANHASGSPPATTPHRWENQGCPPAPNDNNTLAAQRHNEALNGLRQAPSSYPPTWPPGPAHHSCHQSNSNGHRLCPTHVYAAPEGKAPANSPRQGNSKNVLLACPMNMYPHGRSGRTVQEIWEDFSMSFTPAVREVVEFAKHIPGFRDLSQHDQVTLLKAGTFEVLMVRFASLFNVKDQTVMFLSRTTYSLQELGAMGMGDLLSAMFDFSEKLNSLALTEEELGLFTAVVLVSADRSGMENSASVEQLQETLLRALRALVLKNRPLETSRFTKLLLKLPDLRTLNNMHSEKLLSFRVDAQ
T cruzi inh: blocks replication of Trypanosoma cruzi | inhibition, % (concentration not given with the values) | 300,000 tested, 1.4% active | T. cruzi beta-gal in NIH3T3, luminescence, 90 h;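 active = mean inhibition across valid replicates above about 55%, limit read from the data; inconclusive = mean below that limit but half or more replicates reach it; inactive = mean below it, under half of replicates reach it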;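 note: signal also drops with host cell toxicity which is not excluded here; 0% = plate median of DMSO wells and 100% = zero luminescence signal; higher percent means less beta-gal luminescence so fewer parasites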
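assay system = mouse NIH/3T3 fibroblasts infected with β-gal-expressing T. cruzi Tulahuen C4 | input = 5,000 NIH/3T3 host cells per well | buffer or medium = DMEM plus 2% FBS | timing = 3 h host attachment, then at least 90 h co-culture | measured by = GalScreen luminescence, 60 min | evaluation = luminescence reflecting intracellular parasite burden, expressed as percent inhibition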
hiPSC survival: increases survival of single human iPS cells; 360,000 tested, 0.044% active; hiPSC single-cell survival, ATPlite luminescence; 100% = ROCK inhibitor wells, 0% = DMSO; survival enhancement, % at 20 µM; in the data active = survival enhancement above about 18%;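 note: cells exposed to compounds for 16 hours before the ATP read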
PG9 binder: PG9 antibody binding by small molecule; TR-FRET gp120-PG9 antibody binding; inhibition, % at 6.7 µM; 360,000 tested, 0.43% active; AID 624416; in the data active = inhibition above about 8.5%
Numbers without * were called inactive; ? = inconclusive; . = not tested or not shown. Rows were chosen to be rich in hits. Some 2.9% of all compounds tested hit in one or more screens of this group.

SMILES	H9c2 TAG inh	MIN6 prolif	Rev-erbA mod	T cruzi inh	hiPSC survival	PG9 binder
Cc1ccccc1Nc1nc(N)nc(-c2oc3ccccc3c2C)n1	5	-3	3	56*	0	-1
CCOc1ccc(C(=O)COC(=O)Cc2n[nH]c(=O)c3ccccc23)cc1	42	-6	-6	1	0	0
Nc1ccc(C(=O)OCc2nc3ccccc3[nH]2)cc1	.	0	4	-10	4	2
NC1=NC(=O)/C(=C/c2ccc(-c3ccc(S(N)(=O)=O)cc3)o2)S1	8	6	-30	-30	0	-13
O=C(/C=C/c1ccccc1)NC(NC(=S)Nc1ccc(Cl)cc1)C(Cl)(Cl)Cl (centres undefined)	-16	-6	1	72*	-1	-1
Cc1cccc(C#CC2=CC(=O)CC(C)(C)C2)c1	0	.	-5	.	-2	0
CCOC(=O)C1CCN(C2CCN(Cc3nc(-c4ccccc4)no3)CC2)CC1	2	-3	1	9	-2	-2
C=CC[C@H](CC(=O)N(CCO)Cc1ccccc1)C(=O)N[C@H](COC(=O)[C@@H](CC=C)CC(=O)OC(C)(C)C)Cc1ccccc1	21	-5	0	.	-2	2
Cc1nc(SCC(=O)Nc2ccc3c(c2)OCO3)c(C#N)c2c1CCCC2	-2	0	-2	5	-2	-2
COCCNc1nc2cc(-c3cccc(C(F)(F)F)c3)sc2c(=O)n1C	6	.	-2	.	1	0
COc1cc(OC)cc(C(=O)Nc2cccc(N3CCCC3)c2)c1	.	-1	2	68*	-1	-2
CC(NC=C1C(=O)OC(C)(C)OC1=O)C(=O)O (centres undefined)	.	-3	-1	55*	-2	-2
C/C=C/c1ccc(OCCCCN2CCN(CC)CC2)c(OC)c1	-30	2	2	17	4	0
CCOC(=O)c1c(NC(=O)Cn2cnc([N+](=O)[O-])n2)sc2c1CCC(C)C2 (centres undefined)	14	-4	-6	57*	-2	1
Fc1ccc(NC(=S)N2CCn3cccc3C2c2cccnc2)cc1 (centres undefined)	-5	-2	-2	71*	0	-2
CCOc1ccccc1OCC(=O)NNC(=S)NC1CCCCC1	0	-2	3	-7	-1	1
COC(=O)c1c(NC(=O)Cn2cnc([N+](=O)[O-])n2)sc2c1CCC(C)C2 (centres undefined)	.	0	6	58*	-1	-1
CC(Oc1ccc(Br)cc1)C(=O)Nc1ccc(S(=O)(=O)N(C)C2CCN(C)CC2)cc1 (centres undefined)	-9	-7	4	56*	0	1
O=C(Nc1c(Cl)cc(Cl)cc1C(=O)NCCN1CCOCC1)c1cccc([N+](=O)[O-])c1	4	-2	7	9	2	-2
CC(C)c1ccc(-c2cc(C(=O)N3N=C(C(F)F)CC3(O)C(F)F)c3ccccc3n2)cc1 (centres undefined)	.	-6	2	69*	-4	0
COc1ccc(NC(=O)N2CCCCC2c2cccnc2)cc1 (centres undefined)	.	2	0	66*	1	-1
CNC(=S)Nc1sc2c(c1C(=O)OC)CCC2	7	-3	2	-9	1	-2
CC(=O)Nc1c(C(=O)C2CC2)oc2ccccc12	.	0	2	-10	2	.
N#Cc1ccc2ccn(CC(=O)NC3CCCCCC3)c2c1	.	-1	1	19	1	2
COc1cccc(/C=N/Nc2nc(Nc3ccc([N+](=O)[O-])cc3)nc(N3CCCC3)n2)c1O	.	-4	7	55*	0	-3
SMILES	H9c2 TAG inh	MIN6 prolif	Rev-erbA mod	T cruzi inh	hiPSC survival	PG9 binder
CCOC(=O)C1CCN(C(c2cccnc2)c2c(NC(=O)c3ccco3)sc(C)c2C)CC1 (centres undefined)	-4	0	5	65*	0	-2
O=C(NCC(c1cccnc1)N1CCN(c2ccccc2)CC1)c1ccco1 (centres undefined)	.	1	-6	65*	-1	-1
O=C(C1=C[C@@H](c2csc3ccccc23)C[C@@H](OCc2ccc(CO)cc2)O1)N1CCN(Cc2ccc3c(c2)OCO3)CC1	-6	-8	2	22	1	-3
C/C(Cc1ccccc1)=N\NC(=O)C1CCCCC1	.	0	-1	2	-2	-1
O=C(Nc1ccon1)C12CC3CC(C1)CC(n1cnc([N+](=O)[O-])n1)(C3)C2	.	-2	-5	59*	4	-2
Cc1ccc(-n2cc(CNCCCn3ccnc3C)c(-c3ccc(F)cc3)n2)cc1	28	-6	7	84*	-1	-1
CCCCCCn1c(=O)c(-c2ccccc2)c(O)c2ccccc21	-7	2	-4	-14	2	3
Cc1[nH]c2ccc(F)cc2c1CCN(Cc1cccnc1)C(=S)Nc1ccc(F)cc1	9	-2	-4	61*	1	1
CCOC(=O)C1CCCN(C2CCN(Cc3nc(-c4ccccc4)no3)CC2)C1 (centres undefined)	.	-3	-3	70*	6	-3
C/C(=N\Nc1nc(C(C)(C)C)cs1)c1ccccc1	.	-3	2	73*	0	0
COc1ccccc1N1CCN(C(CNS(=O)(=O)c2cc(F)ccc2F)c2cccnc2)CC1 (centres undefined)	-16	-2	-7	65*	0	-4
c1ccc(Nc2nc(-c3ccncc3)cs2)cc1	32	1	-6	65*	1	0
Cc1ccc(NC(=O)c2ccc(C)cc2)cc1	-5	-7	-1	-16	-4	-2
COC(=O)[C@]12CCCCC=C1N(Cc1ccc3c(c1)OCO3)C(=O)[C@H](CC(=O)NCCc1ccccc1OC)C2	.	.	4	.	.	2
COc1ccc(OC)c(Nc2nc(NCCO)c3ccccc3n2)c1	.	-5	0	56*	1	-4
Cn1cnnc1SCC(=O)c1ccc2c(c1)OCO2	14	0	-3	1	22*	-2
O=C1[C@H]2[C@@H](c3ccc(F)cc3)N3C(=O)N(c4cccc(F)c4)C(=O)[C@@]3(Cc3ccc(Cl)cc3)[C@H]2C(=O)N1C1CCCCC1	27	-8	5	30	10	-1
O=C(COc1ccccc1F)Nc1ccc(S(=O)(=O)NCc2ccco2)cc1	-38	-2	2	-10	0	-2
O=C(CSc1ncccn1)N1CCCc2ccccc21	-5	-1	0	-3	0	1
CCOc1ccc(C(=O)c2ccc([N+](=O)[O-])cc2Cl)cc1	-5	-4	-5	60*	-2	0
